This note sets out measurements from ChEMBL document CHEMBL1141142, “Application of fluorescence microscopy for investigation of cellular distribution of dinuclear platinum anticancer drugs” (J Med Chem, 2005).

Common to all, as to type: functional
The nature of test [1]: Inhibitory concentration required for in vitro cytotoxic activity against human U2-OS osteosarcoma cell line. Summed up: (§1)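 MTT growth inhibition; U2-OS or cisplatin-resistant U2-OS/Pt monolayers in DMEM with 10% fetal calf serum, penicillin/streptomycin; (3-5) × 10³ cells/well, attached overnight; five dilutions (from 1 mg/mL stocks in water or dimethylformamide) added in quadruplicate; 72 h exposure; MTT ~120 min, DMSO dissolution, OD 590 nm; IC50 versus control read graphically.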

A short description of test [2]: Inhibitory concentration required for in vitro cytotoxic activity against human U2-OS osteosarcoma cell line (cisplatin Resistant). The method in brief:
as §1

The species named for the next test is Homo sapiens. In words: Relative ratio of IC50 values in both cell lines (U2-OS/Pt)/U2-OS). Summed up:
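Ratio of IC50 in U2-OS/Pt over U2-OS, both from the 72 h MTT growth-inhibition assay (quadruplicate wells, five dilutions, OD 590 nm, IC50 derived graphically).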

By IC50 is commonly meant the concentration that inhibits the measured activity by half. Lower therefore signals inhibition by little substance.

Turning to CISPLATIN [listing 1 of 2 here], the figures for the IC50 in test [1] and in test [2] were 2.9 µM and 7.3 µM, respectively.
As for CISPLATIN [listing 2 of 2 here], the RF in the test listed under Homo sapiens amounted to 2.5.
